Measurements as given in ChEMBL document CHEMBL1151166, “Structures of new sesquiterpenes and hepatoprotective constituents from the Egyptian herbal medicine Cyperus longus” (J Nat Prod, 2004).

Key:
Hepatocyte [1] = assay: Hepatoprotective activity in ddY mouse hepatocytes assessed as inhibition of D-galactosamine-induced cytotoxicity at 100 uM after 44 hrs by MTT assay relative to control; format: functional
Method in brief: (§1)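 Cells then exposed to D-GalN (2 mM) plus test sample for 44 h. MTT was added for 4 h. Formazan was dissolved in acidic 2-propanol and read at 562 nm (reference 660 nm). Inhibition (%) = (sample − control)/(normal − control) × 100. Values are means ± SEM.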

Hepatocyte [2] = assay: Hepatoprotective activity in ddY mouse hepatocytes assessed as inhibition of D-galactosamine-induced cytotoxicity at 10 uM after 44 hrs by MTT assay relative to control; format: functional; method in brief: as §1
Hepatocyte [3] = assay: Hepatoprotective activity in ddY mouse hepatocytes assessed as inhibition of D-galactosamine-induced cytotoxicity after 44 hrs by MTT assay relative to control; format: functional, cell-based; method in brief: as §1
Hepatocyte [4] = assay: Hepatoprotective activity in ddY mouse hepatocytes assessed as inhibition of D-galactosamine-induced cytotoxicity at 30 uM after 44 hrs by MTT assay relative to control; format: functional; method in brief: as §1
Hepatocyte [5] = assay: Hepatoprotective activity in ddY mouse hepatocytes assessed as inhibition of D-galactosamine-induced cytotoxicity at 3 uM after 44 hrs by MTT assay relative to control; format: functional; method in brief: as §1

Row | Compound | inhibition at 100 µM (Hepatocyte [1]) | inhibition at 10 µM (Hepatocyte [2]) | IC50 (Hepatocyte [3]) | inhibition at 30 µM (Hepatocyte [4]) | inhibition at 3 µM (Hepatocyte [5])
1 | CC(C)(O)[C@@H]1CC=C(CO)CC1 | 53.3% | 1.7% | 90 µM | 16.7% | -1.5%
2 | C/C1=C\CC(C)(C)[C@@H](O)[C@H]2C[C@@]2(C)[C@@H](O)CC1 | 54.8% | 16.6% | 70 µM | 37.3% | 5.9%
3 | CC1=C[C@H]2[C@H](C(C)C)CC[C@](C)(O)[C@H]2C[C@H]1O | 15.2% | 3.7% |  | 9.3% | -2.3%
4 | CC1(C)C[C@@H]2O[C@@]2(C)CC[C@H]2O[C@]2(C)C[C@@H]2O[C@H]21 | 51.1% | 9.7% | 95 µM | 25.7% | 6.9%
5 | CC1(C)CC2[C@H]1CC[C@@]1(C)O[C@]2(CO)CC[C@H]1O (stereo partly specified) | 45.9% | 10.4% |  | 19.9% | 5.7%
6 | C=C(C)[C@@H]1CC[C@@H](C)[C@@]2(O)CC(=O)C(C)=C2C1 | 58% | -1.1% | 83 µM | 13.5% | -4.5%
7 | CC1(C)C[C@@H]2[C@@H]1CC[C@@]1(C)C[C@]2(O)CC[C@@H]1O | 51.7% | 16.8% | 100 µM | 26.7% | 6.3%
8 | C=C1C/C=C/C(C)(C)C[C@@H](O)/C(C)=C\C[C@@H]1O | 80.8% | 25.6% | 27 µM | 47.5% | 11.6%
9 | CC1(C)CC2[C@H]1CC[C@@]1(C)OC[C@]2(O)CC[C@@H]1O (stereo partly specified) | 36.4% | 14.3% |  | 24.8% | 12.5%
10 | CC1(C)C[C@H](O)[C@]23CC[C@@H](O)[C@@](C)(CC[C@@H]12)C3 [CLOVANEDIOL] | 40.2% | 13.6% |  | 32.3% | 3.6%
11 | C=C(C)[C@@H]1CC[C@](C)(O)C2=C(C1)[C@](C)(O)CC2=O [CYPERUSOL A1] | 16.5% | 5.6% |  | 9.5% | 2.2%
12 | C=C(C)C(CC[C@H](C)O)CC1=C(C)CCC1=O (stereo partly specified) [CYPERUSOL B1] | 34.7% | 20.4% |  | 22.7% | 3%
13 | C=C(C)C(CC[C@@H](C)O)CC1=C(C)CCC1=O (stereo partly specified) [CYPERUSOL B2] | 19.9% | 6.5% |  | -1.4% | 4.4%
14 | C=C(C)[C@@H]1CC[C@@]2(C)[C@H](O)CC[C@@](C)(O)[C@@H]2C1 [CYPERUSOL C] | 29.9% | 8.1% |  | 28.4% | 6.3%
15 | C=C(C)[C@@H]1CC[C@@H](C)[C@]2(O)CC[C@](C)(O)C(=O)[C@@H]12 [CYPERUSOL D] | 46.1% | 2.6% |  | 31.9% | -3.6%
16 | C=C(C)[C@@H]1CC[C@](C)(O)[C@H]2CC[C@](C)(O)[C@H]2C1 [GUAIDIOL] | 35.4% | 10.4% |  | 20.3% | 2.6%
17 | C=C(C)[C@@H]1CC[C@]2(C)C(=C(C)C(=O)C[C@H]2O)C1 [LIGUCYPERONOL] | 46.7% | 13.9% |  | 12.6% | 5.5%
18 | C=C(C)C(CCC(C)=O)CC1=C(C)CCC1=O (stereo unspecified) [MANDASSIDIONE] | 21.6% | 7.7% |  | 14.7% | -0.1%
19 | COc1cc(C2Oc3cc([C@H]4Oc5cc(O)cc(O)c5C(=O)[C@@H]4O)ccc3OC2CO)ccc1O (stereo partly specified) [SILIBININ] | 77% | 7.7% | 41 µM | 45.2% | 4.8%
20 | CC1=CCC(C(C)(C)O)CC1O (stereo unspecified) [SOBREROL] | 23.7% | 8.9% |  | 15.9% | 5.5%
21 | CC1(C)C[C@H]2[C@H]1[C@H]1C[C@@]1(C)[C@H](O)CC[C@]2(C)O [TRICYCLOHUMULADIOL] | 37.7% | 16.1% |  | 22.1% | 10.9%
